The values below come from ChEMBL document CHEMBL2385050 (J Med Chem, 2013).

The target in data set [1] is T1, Estrogen receptor (Homo sapiens) (UniProt P03372).
T1 sequence (whole entry): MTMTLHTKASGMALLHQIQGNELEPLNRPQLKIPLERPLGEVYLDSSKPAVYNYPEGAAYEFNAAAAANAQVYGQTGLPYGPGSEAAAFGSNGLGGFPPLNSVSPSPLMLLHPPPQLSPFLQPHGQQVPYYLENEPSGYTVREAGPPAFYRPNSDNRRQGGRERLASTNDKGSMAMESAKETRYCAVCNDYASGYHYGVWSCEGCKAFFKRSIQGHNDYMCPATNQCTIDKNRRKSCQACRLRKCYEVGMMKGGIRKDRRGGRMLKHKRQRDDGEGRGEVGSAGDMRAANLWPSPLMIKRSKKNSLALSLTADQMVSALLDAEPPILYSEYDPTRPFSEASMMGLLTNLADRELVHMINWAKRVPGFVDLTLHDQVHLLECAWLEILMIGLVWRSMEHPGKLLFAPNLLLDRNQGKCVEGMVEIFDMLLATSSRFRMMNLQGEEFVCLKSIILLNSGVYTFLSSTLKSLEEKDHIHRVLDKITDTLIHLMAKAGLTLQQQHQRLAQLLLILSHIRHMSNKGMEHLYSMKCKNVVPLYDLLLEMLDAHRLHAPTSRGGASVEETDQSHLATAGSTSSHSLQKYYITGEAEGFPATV
Description: Displacement of fluorescent ES2 from human recombinant ERalpha at 100 uM after 2 hrs by fluorimetric analysis relative to control. The method in brief: (§1)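 Fluorescence polarization competition with fluorescent estrogen ligand ES2 (9 nM) and recombinant human ER-α (30 nM) or ER-β (20 nM). Buffer: 100 mM potassium phosphate, 100 μg/mL BGG, 0.02% NaN3. Samples in methanol or methanol/dichloromethane; 2 h incubation protected from light. Read at Ex/Em 485/530 nm. Result is % polarization remaining vs vehicle control; mean of at least three experiments.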

Another data set has as its target T2, Estrogen receptor (Homo sapiens, UniProt P03372).
T2 sequence (P03372 whole entry): T1 sequence (whole entry)
Description: Displacement of fluorescent ES2 from human recombinant ERalpha after 2 hrs by fluorimetric analysis.

In data set [2] the test system is Mus musculus. Description: Cmax in NOD/SCID mouse at 100 mg/kg, po by LC-MS-MS analysis. The data set is classed as ADME, organism-based. Set-up: dose 100 mg/kg, route oral. To be noted: in vivo. The method in brief:
(§2)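 Mixed E,Z material (E:Z 45:55 by LC-MS-MS), 100 mg/kg single oral gavage, 10-week-old female NOD/SCID mice. Each mouse bled once by tail vein (n = 3 per time point), sampling up to 24 h. Plasma E and Z isomers quantified by LC-MS-MS. Parameters are from mean plasma concentrations (n = 3).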

In data set [3] the test system is Mus musculus. In words: Tmax in NOD/SCID mouse at 100 mg/kg, po by LC-MS-MS analysis. In kind it is ADME, organism-based. More on the design: dose 100 mg/kg, route oral. To be noted: in vivo. The method, boiled down: as §2
A short description of data set [4]: Apparent oral clearance in NOD/SCID mouse at 100 mg/kg, po by LC-MS-MS analysis. In kind it is ADME, organism-based. More on the design: dose 100 mg/kg, route oral. The note with it: in vivo. The method in brief: as §2
Data set [5] can be described thus: Apparent volume of distribution during terminal phase in NOD/SCID mouse at 100 mg/kg, po by LC-MS-MS analysis. More on the design: dose 100 mg/kg, route oral. The data set is classed as ADME, organism-based. To be noted: in vivo, read-out: Vz/F. The method in brief: as §2
The subject of data set [6] is Mus musculus. In words: Clast in NOD/SCID mouse at 100 mg/kg, po by LC-MS-MS analysis. Set-up: dose 100 mg/kg, route oral. The data set is classed as ADME, organism-based. The note with it: in vivo. The method, boiled down: as §2
For data set [7], the system named is Mus musculus. In words: (§3) AUClast in NOD/SCID mouse at 100 mg/kg, po by LC-MS-MS analysis. The note with it: in vivo. In kind it is ADME, organism-based, Plasma. More on the design: time 0 - last, dose 100 mg/kg, route oral. The method in brief: as §2
Data set [8] deals with Mus musculus. In words: Half life in NOD/SCID mouse at 100 mg/kg, po by LC-MS-MS analysis. The note with it: in vivo. More on the design: dose 100 mg/kg, route oral. In kind it is ADME, organism-based. The method in brief:
as §2

Data set [9] has as its target T3, Aromatase (Homo sapiens, UniProt P11511).
T3 sequence (P11511 whole entry): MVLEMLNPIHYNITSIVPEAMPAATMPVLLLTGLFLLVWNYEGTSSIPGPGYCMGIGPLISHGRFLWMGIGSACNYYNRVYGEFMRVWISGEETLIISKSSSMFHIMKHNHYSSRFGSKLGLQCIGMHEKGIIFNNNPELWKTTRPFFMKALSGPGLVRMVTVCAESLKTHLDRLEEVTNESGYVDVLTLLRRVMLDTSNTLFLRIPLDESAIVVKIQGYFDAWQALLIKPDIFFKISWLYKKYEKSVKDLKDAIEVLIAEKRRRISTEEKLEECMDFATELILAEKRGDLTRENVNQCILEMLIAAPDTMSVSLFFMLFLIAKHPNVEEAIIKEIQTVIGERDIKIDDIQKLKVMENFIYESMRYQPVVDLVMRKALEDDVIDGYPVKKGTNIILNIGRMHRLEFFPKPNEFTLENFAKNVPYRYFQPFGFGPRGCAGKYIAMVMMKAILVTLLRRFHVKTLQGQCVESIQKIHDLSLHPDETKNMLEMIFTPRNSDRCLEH
In words: Inhibition of human recombinant placental aromatase. The method in brief:
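Recombinant human aromatase (CYP19) in microsomal incubations with fluorogenic substrate MFC, read as conversion to HFC. Compounds in methanol or methanol/dichloromethane, prewarmed 10 min at 37 °C with NADPH-regenerating mix, then enzyme/substrate in 0.1 M potassium phosphate pH 7.4 added. Activity given as % of vehicle control.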

Data set [10] is described as follows: as §3. In kind it is ADME, organism-based, Plasma. Set-up: time 0 - last, dose 100 mg/kg, route oral. The note with it: NOD/SCID, plasma. The method, boiled down: as §2
Data set [11] deals with T3, Aromatase. In words: Inhibition of human recombinant microsomal aromatase-mediated 7-methoxy-4-trifluoromethylcoumarin conversion to 7-hydroxytrifluoromethylcoumarin at 50 uM preincubated for 10 mins measured after 30 mins by fluorescence assay relative to control. To be noted: probe 7-methoxy-4-trifluoromethylcoumarin. The method in brief:
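Recombinant human CYP19 microsomal incubation, linear-range conditions. Samples in methanol or methanol/dichloromethane, prewarmed 10 min at 37 °C with NADPH-regenerating cofactor mix. Enzyme and MFC substrate added in 0.1 M potassium phosphate pH 7.4; 30 min reaction; stopped with Tris base in acetonitrile. HFC read at Ex/Em 409/530 nm against a standard curve. Result is % activity remaining vs vehicle; mean of at least three experiments.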

Data set [12] concerns the target Estrogen receptor beta (Homo sapiens) (UniProt Q92731). In words: Displacement of fluorescent ES2 from human recombinant ERbeta at 100 uM after 2 hrs by fluorimetric analysis relative to control. The method in brief: as §1
Data set [13] concerns the target T3, Aromatase. Description: Inhibition of human recombinant microsomal aromatase-mediated 7-methoxy-4-trifluoromethylcoumarin conversion to 7-hydroxytrifluoromethylcoumarin preincubated for 10 mins measured after 30 mins by fluorescence assay. The method, boiled down: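 Recombinant human CYP19 with MFC substrate in 0.1 M potassium phosphate pH 7.4; samples in methanol or methanol/dichloromethane, prewarmed 10 min at 37 °C with NADPH-generating cofactor mix (NADP+, MgCl2, glucose-6-phosphate, G6PDH), then 30 min reaction, stopped with 0.1 M Tris base in acetonitrile.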

Estrogen receptor beta (Homo sapiens), sequence (Q92731 whole entry): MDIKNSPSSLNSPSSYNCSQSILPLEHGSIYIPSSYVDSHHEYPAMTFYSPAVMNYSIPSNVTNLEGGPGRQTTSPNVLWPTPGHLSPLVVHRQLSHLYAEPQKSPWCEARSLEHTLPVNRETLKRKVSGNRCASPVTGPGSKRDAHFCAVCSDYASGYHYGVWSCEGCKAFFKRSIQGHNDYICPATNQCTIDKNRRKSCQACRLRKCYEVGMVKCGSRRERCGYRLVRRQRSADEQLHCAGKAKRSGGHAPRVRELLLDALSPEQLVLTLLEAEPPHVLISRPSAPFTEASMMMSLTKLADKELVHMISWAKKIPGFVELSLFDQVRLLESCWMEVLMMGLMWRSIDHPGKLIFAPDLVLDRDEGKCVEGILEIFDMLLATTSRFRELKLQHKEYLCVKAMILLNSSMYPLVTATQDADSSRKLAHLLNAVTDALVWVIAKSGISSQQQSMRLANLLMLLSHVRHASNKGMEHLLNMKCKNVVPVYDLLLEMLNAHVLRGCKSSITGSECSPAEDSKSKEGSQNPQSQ

In the case of `CCC(=C(c1ccc(O)cc1)c1ccc(O)cc1)c1ccccc1`, the Activity in [1] was 80%.

Usually EC50 stands for the concentration needed to bring the measured effect to its halfway point. A word on the Cmax: it is the maximum level reached in the sampled fluid or tissue. Broadly, the Tmax is the time from dosing to the highest level. For orientation: CL/F means clearance divided by bioavailability, as obtained after extravascular dosing. As for `CC/C(=C(/c1ccc(O)cc1)c1ccc(OCCN)cc1)c1ccccc1`, the EC50 at Estrogen receptor worked out at 0.0587 µM. This compound came in with a Cmax with Mus musculus [2] of 700 ng/mL. Moreover, the time of peak concentration (Tmax) in the data set with Mus musculus [3] was 2 h. The apparent clearance (CL/F) in data set [4] was 1.52 mL/min. Also, the Vd/F in data set [5] stood at 2.8 L. This compound also had a Clast in the data set on Mus musculus [6] of 100 ng/mL. Besides, the AUClast in the data set on Mus musculus [7] amounted to 5800 ng·h/mL. Moreover, the t1/2 in the data set with Mus musculus [8] is 21.4 h.

The term IC50 denotes the point on the concentration scale where inhibition reaches its midpoint. Turning to `CCC(=C(c1ccc(O)cc1)c1ccc(OCCN(C)C)cc1)c1ccccc1`, the IC50 at Aromatase [9] came out at 530 µM.

For the compound `CC/C(=C(\c1ccc(O)cc1)c1ccc(OCCNC)cc1)c1ccccc1` (mixture of isomers) [ENDOXIFEN], on Aromatase [9], the half-maximal inhibitory concentration (IC50) came out at 6 µM.

Broadly, the AUC(0-t) is exposure summed from dosing to a finite time, without extrapolation to infinity. Read a high AUC(0-t) as high exposure. For `CC/C(=C(\c1ccc(O)cc1)c1ccc(OCCN)cc1)c1ccccc1`, at Estrogen receptor, the EC50 was 0.017 µM. The compound further registered a Cmax with Mus musculus [2] of 2100 ng/mL. The Tmax in the data set on Mus musculus [3] was 1 h. In [4], the apparent clearance (CL/F) was 0.267 mL/min. In addition, the Vd/F in [5] is 0.5 L. The compound further came in with a Clast with Mus musculus [6] of 900 ng/mL. Moreover, in data set [10], the AUC(0-t) was determined as 35100 ng·h/mL. The t1/2 with Mus musculus [8] is 22.7 h.

For orientation: inhibition means the percentage by which the read-out fell short of the control. As for `CC/C(=C(/c1ccc(OCC(N)=O)cc1)c1ccc(OC(=O)C(C)(C)C)cc1)c1ccccc1`, the Activity was 56% in data set [1] and 45% in data set [12]. The inhibition at 0.5 h, 50 µM at Aromatase [11] was found to be 0%.

As for `CC/C(=C(/c1ccc(O)cc1)c1ccc(OC(=O)C(C)(C)C)cc1)c1ccccc1`, the Activity in data set [1] and in [12] was 68% each time. For the same compound, the inhibition at 0.5 h, 50 µM on Aromatase [11] is 8%.

With `CC/C(=C(\c1ccc(O)cc1)c1ccc(OCC(N)=O)cc1)c1ccccc1`, the results for the Activity in data set [1] and in data set [12] were 57% and 71%, respectively. Moreover, the IC50 on Aromatase [13] came to 9.26 µM.
